# Columns and labels:
# D(3) dopamine receptor = D(3) dopamine receptor (Rattus norvegicus, UniProt P19020); test: Displacement of [3H]spiperone from rat dopamine D3 receptor after 60 mins
# D(2) dopamine receptor [1] = target: T1, D(2) dopamine receptor (Homo sapiens, UniProt P14416); test: Displacement of [3H]spiperone from human D2L receptor after 60 mins
# Method in brief: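 Cloned human D2L receptor membranes from transfected cells were incubated 60 min at 27 °C with [3H]-spiperone (0.2 nM). Buffer was 50 mM Tris-HCl pH 7.4 with 10 mM MgCl2 and 1 mM EDTA, and haloperidol (10 µM) defined non-specific binding. Bound radioactivity was collected on 0.3% PEI-soaked GF/C filters and measured by scintillation counting.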
# [2] = target: D(3) dopamine receptor (Rattus norvegicus) (UniProt P19020); test: Displacement of [3H]-spiperone from rat D3 receptor after 60 mins
# D(2) dopamine receptor [3] = target: T1, D(2) dopamine receptor; test: Displacement of [3H]spiperone from human D2L receptor at 1 uM after 60 mins
# [4] = target: D(4) dopamine receptor (Homo sapiens) (UniProt P21917); test: Displacement of [3H]-YM-09151-2 from human D4.2 receptor after 60 mins
# D(4) dopamine receptor (Homo sapiens), sequence (P21917 whole entry, looked up): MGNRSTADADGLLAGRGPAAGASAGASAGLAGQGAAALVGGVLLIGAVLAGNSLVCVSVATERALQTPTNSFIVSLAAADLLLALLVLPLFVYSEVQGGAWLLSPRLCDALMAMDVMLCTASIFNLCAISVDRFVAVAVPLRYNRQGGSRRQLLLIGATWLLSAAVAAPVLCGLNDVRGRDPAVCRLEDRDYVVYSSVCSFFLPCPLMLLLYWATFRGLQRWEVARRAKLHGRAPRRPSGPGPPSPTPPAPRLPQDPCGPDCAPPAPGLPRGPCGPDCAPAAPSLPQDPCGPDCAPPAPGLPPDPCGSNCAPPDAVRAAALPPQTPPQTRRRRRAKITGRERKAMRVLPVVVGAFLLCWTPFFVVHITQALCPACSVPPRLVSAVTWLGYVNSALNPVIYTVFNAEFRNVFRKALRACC
# [5] = target: 5-hydroxytryptamine receptor 1A (Homo sapiens) (UniProt P08908); test: Displacement of [3H]8-OH-DPAT from human 5-HT1A receptor after 60 mins
# 5-hydroxytryptamine receptor 1A (Homo sapiens), sequence (P08908 whole entry, looked up): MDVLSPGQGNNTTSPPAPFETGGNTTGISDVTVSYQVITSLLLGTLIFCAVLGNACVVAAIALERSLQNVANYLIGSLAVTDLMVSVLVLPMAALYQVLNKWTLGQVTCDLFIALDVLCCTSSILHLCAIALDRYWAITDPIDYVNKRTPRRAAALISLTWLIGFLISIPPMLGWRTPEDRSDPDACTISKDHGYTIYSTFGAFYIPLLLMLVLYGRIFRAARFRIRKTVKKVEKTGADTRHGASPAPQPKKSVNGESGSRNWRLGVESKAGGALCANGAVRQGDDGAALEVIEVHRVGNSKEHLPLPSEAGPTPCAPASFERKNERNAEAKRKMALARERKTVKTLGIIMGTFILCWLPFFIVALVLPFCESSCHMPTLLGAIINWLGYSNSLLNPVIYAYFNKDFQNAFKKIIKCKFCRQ
# D(3) dopamine receptor, sequence (P19020 whole entry): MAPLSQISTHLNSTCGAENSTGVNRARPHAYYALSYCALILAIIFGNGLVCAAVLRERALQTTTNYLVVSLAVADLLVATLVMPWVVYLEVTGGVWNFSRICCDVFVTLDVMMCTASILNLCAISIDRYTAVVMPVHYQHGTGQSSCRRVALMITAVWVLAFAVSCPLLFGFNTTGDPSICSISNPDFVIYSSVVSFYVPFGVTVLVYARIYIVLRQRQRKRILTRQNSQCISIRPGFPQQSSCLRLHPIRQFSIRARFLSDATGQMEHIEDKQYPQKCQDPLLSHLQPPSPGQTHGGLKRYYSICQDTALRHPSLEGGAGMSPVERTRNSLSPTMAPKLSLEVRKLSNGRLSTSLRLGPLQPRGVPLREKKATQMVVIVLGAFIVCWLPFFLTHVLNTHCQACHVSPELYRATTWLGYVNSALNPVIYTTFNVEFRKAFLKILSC
# T1 sequence (P14416 whole entry): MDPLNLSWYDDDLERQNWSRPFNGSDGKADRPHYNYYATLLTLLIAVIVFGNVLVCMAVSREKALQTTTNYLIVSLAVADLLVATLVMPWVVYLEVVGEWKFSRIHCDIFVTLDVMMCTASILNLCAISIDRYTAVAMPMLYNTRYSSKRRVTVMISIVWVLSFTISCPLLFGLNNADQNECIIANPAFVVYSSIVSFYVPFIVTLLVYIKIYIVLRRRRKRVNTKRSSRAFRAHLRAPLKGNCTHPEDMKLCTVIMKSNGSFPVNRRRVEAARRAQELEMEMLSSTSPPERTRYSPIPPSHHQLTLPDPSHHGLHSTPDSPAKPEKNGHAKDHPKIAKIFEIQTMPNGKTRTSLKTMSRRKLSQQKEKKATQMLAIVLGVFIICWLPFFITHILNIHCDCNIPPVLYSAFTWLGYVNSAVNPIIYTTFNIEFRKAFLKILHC
structure (smiles),measurement,setting,value
COc1ccccc1N1CCN(CCCCCNS(=O)(=O)c2ccc3ccccc3c2)CC1,Ki,D(3) dopamine receptor,84 nM
same,Ki,D(2) dopamine receptor [1],438 nM
same,Ki,[2],12.5 nM
COc1ccccc1N1CCN(CCCCNC(=O)c2ccc3ccccc3c2)CC1,inhibition,D(2) dopamine receptor [3],30%
COc1ccccc1N1CCN(CCCCNS(=O)(=O)c2ccc3ccccc3c2)CC1,Ki,D(3) dopamine receptor,79 nM
same,Ki,D(2) dopamine receptor [1],46.5 nM
same,Ki,[2],27.5 nM
same,Ki,[4],62 nM
same,Ki,[5],4.1 nM
COc1ccccc1N1CCN(CCCNS(=O)(=O)c2ccc3ccccc3c2)CC1,Ki,D(3) dopamine receptor,101 nM
same,Ki,D(2) dopamine receptor [1],132 nM
same,Ki,[2],58.5 nM
same,Ki,[4],112 nM
same,Ki,[5],4.64 nM
COc1ccccc1N1CCN(CCCNC(=O)c2ccc3ccccc3c2)CC1,Ki,D(3) dopamine receptor,71 nM
same,inhibition,D(2) dopamine receptor [3],46%
same,Ki,[2],175 nM
same,Ki,[4],17.8 nM
same,Ki,[5],4.59 nM
COc1ccccc1N1CCN(CCCCCCNS(=O)(=O)c2ccc3ccccc3c2)CC1,Ki,D(3) dopamine receptor,≤ 45 nM
same,Ki,D(2) dopamine receptor [1],99 nM
same,Ki,[2],1.97 nM
same,Ki,[4],9.62 nM
same,Ki,[5],2.87 nM
COc1ccccc1N1CCN(CCNS(=O)(=O)c2ccc3ccccc3c2)CC1,Ki,D(3) dopamine receptor,348 nM
same,inhibition,D(2) dopamine receptor [3],44%
same,Ki,[2],56 nM
same,Ki,[4],24.4 nM
same,Ki,[5],5.19 nM
COc1ccccc1N1CCN(CCNC(=O)c2ccc3ccccc3c2)CC1,Ki,D(3) dopamine receptor,113 nM
same,Ki,D(2) dopamine receptor [1],890 nM
same,Ki,[2],66 nM
COc1ccccc1N1CCN(CCCCCNC(=O)c2ccc3ccccc3c2)CC1,Ki,D(3) dopamine receptor,9.36 nM
same,Ki,D(2) dopamine receptor [1],254 nM
same,Ki,[2],13 nM
same,Ki,[4],54 nM
same,Ki,[5],11.1 nM
COc1ccccc1N1CCN(CCCCCCNC(=O)c2ccc3ccccc3c2)CC1,Ki,D(3) dopamine receptor,96 nM
same,Ki,D(2) dopamine receptor [1],121 nM
same,Ki,[2],0.56 nM
